# Measured values collected from several papers.
# Lines come from different studies, so protocols differ.
# Target: Serine/threonine-protein kinase 33 (STK33, Homo sapiens, UniProt Q9BYT3)
SMILES,assay,setting,quantity,value
COc1cc(/C=C/C(=O)CC(=O)/C=C/c2ccc(O)c(OC)c2)ccc1O,"enzyme activity, inhibitor",1 µM,activity vs control,25%
FC(F)(F)Oc1cccc(-c2cnc3ccc(-c4ccncc4)nn23)c1,"enzyme activity, inhibitor, radiometric",5 µM,activity vs control,100%
CN(C)c1ncnc(-c2ccc3nc(Nc4cc(CN5CCN(C(=O)CC(F)(F)F)CC5)ccn4)[nH]c3c2)c1Cl,"cell-free assay, competition with immobilised ligand",1 µM,remaining binding,100%
Cc1ccc(Nc2nccc(N(C)c3ccc4c(C)n(C)nc4c3)n2)cc1S(N)(=O)=O,"enzyme activity, inhibitor",0.3 µM,inhibition,-2%
CN1CC(Oc2cnc(C#N)cc2-c2ccn3nc(NC(=O)C4CC4)cc3c2)C1,"enzyme activity, inhibitor",1 µM,inhibition,-3%
Nc1ncnc2occ(-c3ccc(NC(=O)Nc4cc(C(F)(F)F)ccc4F)cc3)c12,"enzyme activity, inhibitor",20 µM,remaining activity,4.3%
CCS(=O)(=O)c1cc2cc(C[C@@](O)(CC(C)(C)c3ccc(F)cc3C(N)=O)C(F)(F)F)[nH]c2cn1,"cell-free assay, competition with immobilised ligand",1 µM,remaining binding,91%
Cc1ccc(NC(=O)c2ccc(C)c(C(F)(F)F)c2)cc1C#Cc1nn(C2CCC(O)CC2)c2ncnc(N)c12 (stereo not shown),cell-free assay,10 µM,remaining signal,109%
CC(C)(O)[C@H]1CC[C@H](Nc2ccc3ncc(-c4cccc(C(F)(F)F)c4)n3n2)CC1,"enzyme activity, inhibitor",1 µM,remaining activity,40.5%
Cn1cnc(Br)c1C1=CN(c2ncnc3[nH]cnc23)CCS1,"enzyme activity, inhibitor, radiometric",50 nM,inhibition,35.8%
Cn1cc(Cl)c2c(Oc3c(F)cc(Nc4cc(Cl)nc(N)n4)cc3F)ccnc21,"cell-free assay, competition with immobilised ligand",0.1 µM,remaining binding,100%
Cn1cncc1C1=CN(c2ncnc3[nH]cnc23)CCS1,"enzyme activity, inhibitor, radiometric",50 nM,inhibition,23.6%
COc1cc(-c2cn(C3CCc4ccccc4N(CC(F)(F)F)C3=O)nn2)ccc1-n1ccc(C)n1 (stereo not shown),"cell-free assay, competition with immobilised ligand",1 µM,remaining binding,100%
COc1cc(Nc2cnc(C#N)c(O[C@H](C)CN(C)C)n2)ncc1-c1cnn(C)c1,"enzyme activity, inhibitor, radiometric",1 µM,remaining activity,59%
CS(=O)(=O)N1CCCC(NC(=O)[C@H](CCC2CCCCC2)NC(=O)c2ccc(CNc3ncnc4c3nnn4-c3ccccc3)cc2)C1 (stereo partly shown),"cell-free assay, competition with immobilised ligand",0.1 µM,remaining binding,84%
Cc1ccc(C(=O)Nc2ccc(CN3CCN(C)CC3)c(C(F)(F)F)c2)cc1C#Cc1cnc2cccnn12,"enzyme activity, inhibitor",23.5 nM,remaining activity,96%
Cc1sc(C(=O)NC2COC2)cc1-n1cc(NC(=O)Nc2c(F)cccc2Cl)cn1,"enzyme activity, inhibitor",10 µM,remaining activity,87.6%
Cn1nc(C(F)(F)F)cc1-c1cnc(N2CCc3cc(S(=O)(=O)Nc4c(F)cc(Cl)cc4F)cc(N4CCCC4=O)c32)nc1,"cell-free assay, competition with immobilised ligand",1 µM,remaining binding,100%
CCCOc1ccc(OC)c(F)c1C(=O)c1ccc(C(=O)N[C@@H]2CNC[C@H]2NC(=O)c2ccc3[nH]ncc3c2)cc1,"enzyme activity, inhibitor",10 µM,remaining activity,7%
